Only some compounds are listed: those with a hit (about 4.2% of all), similar ones and a draw of the others.
XBP1 UPR activ = activators of adaptive XBP1 UPR arm, primary screen, cell-based, CHO-XBP1 luciferase reporter, luminescence, uHTS; 330,000 compounds, 0.33% hits; activation, % at 20 µM; AID 463104, 2010; IRE1-XBP1 UPR activation; percent of tunicamycin response, DMSO as zero;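 active = versus positive control, 20 µM dose yields 30% or more activation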;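 note: 100% = tunicamycin at 10 µg/mL and 0% = DMSO only wells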
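Material: CHO cell line with stable XBP1 luciferase reporter; buffer or medium: F12 medium containing 10% fetal bovine serum; compound: single point, 20 µM final compound, 1% DMSO; incubation: 6 h treatment, 37 °C; measured by: glow luminescence from Steady-Glo reagent; evaluation: activation, % of tunicamycin; control set: tunicamycin high, DMSO low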
CHOP UPR activ = activators of apoptotic CHOP UPR arm, primary screen, cell-based, CHO-CHOP luciferase reporter, luminescence, uHTS; activation, % at 10 µM; AID 449763, 2010; UPR activation; percent of tunicamycin response over DMSO baseline; 330,000 compounds, 0.34% hits;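 active = at 10 µM dose, activation of 40% or more, normalized to positive control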;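 note: 100% = tunicamycin at 10 µg/mL and 0% = DMSO alone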
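System: CHO-CHOP luciferase reporter cell line; amount: 500 cells/well; buffer or medium: F12 medium containing 10% fetal bovine serum; incubation: 6 h compound exposure at 37 °C after overnight seeding; measured by: luciferase luminescence after 10 min with Steady-Glo reagent; evaluation: % reporter activation, DMSO baseline versus tunicamycin full activation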
ANO1 block = TMEM16A chloride channel inhibitors, primary screen, cell-based, HTS. Anoctamin-1 (Mus musculus), Q8BHY3. AID 588511, 2011. 310,000 compounds, 1.2% hits. normalized B-score (activity score, 25-100; higher = stronger inhibition) at 10 µM. HEK293 TMEM16A/YFP iodide influx fluorescence, ionomycin;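 active = ratio plate-corrected score three or more library SD toward inhibition, starting fluorescence score within five deviations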;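 note: score derived from kinetic fluorescence span divided by baseline fluorescence per well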
TMEM16A act = TMEM16A chloride channel activators or potentiators, primary screen, cell-based, HTS | HEK293 TMEM16A/YFP-H148Q/I152L, iodide quench fluorescence; hits give low values | B-score at 10 µM | 340,000 compounds, 0.3% hits;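 active = fluorescence-ratio B-score plate-corrected deviation score at least 3 library SD below zero, with starting fluorescence score within 5 deviations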;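 note: channel opened by trigger with iodide after compound preincubation; score built on the fluorescence ratio of max minus min over baseline; more negative score means more quench and so TMEM16A activation or potentiation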
Lipid droplet = inhibitors of hepatocyte lipid droplet formation, primary screen, imaging, high-throughput imaging, BODIPY stain. AML12 mouse hepatocytes, oleate lipid droplets. inhibition, % at 6.5 µM. 240,000 compounds, 0.4% hits. AID 1656, 2009;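 active = lipid droplet intensity inhibited by at least 50%, with more than 500 cells counted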
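Test system: AML12 mouse liver cells; schedule: overnight exposure; technique: high-content imaging of BODIPY-stained droplets and DAPI nuclei; read-out: % inhibition of corrected integrated BODIPY droplet signal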
CHOP inhibitor = inhibitors of CHOP promoter induction, primary screen, cell-based, unfolded protein response, luciferase reporter; CHO-K1 CHOP-promoter luciferase, tunicamycin-induced, 15-18 h; inhibition, % at 10 µM; 220,000 compounds, 3.8% hits; AID 2732, 2010;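 active = compounds that reduced the stress-induced luciferase reporter signal by more than about 70% of percent inhibition, limit read from the data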;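 note: 0% = tunicamycin plus vehicle and 100% = wells without tunicamycin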
TMEM16A reconf = TMEM16A chloride channel inhibitors, confirmation, cell-based, re-confirmation; shares compounds with ANO1 block; HEK293 TMEM16A/YFP-H148Q, iodide quench fluorescence; ionomycin added to raise cell calcium; inhibition, % at 10 µM; 2,300 compounds, 39% hits;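 active = mean duplicate percent inhibition, scaled so buffer wells are 0 and the reference blocker 100, over three buffer SD above buffer mean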
HEK293 Ca mobil = calcium mobilization in TMEM16A/YFP HEK293 cells, confirmation, counter-screen for TMEM16A inhibitor project. shares compounds with ANO1 block. Fluo4 calcium mobilization. calcium response (% of ionomycin), % at 10 µM. 2,300 compounds, 2% hits. AID 652231, 2013;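 active = duplicate-averaged calcium signal over 20% of the ionomycin maximum, relative to buffer baseline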;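 note: each well's signal is peak minus trough fluorescence divided by its pre-addition baseline; 0% = buffer wells and 100% = ionomycin wells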
YFP-HEK293 quench = iodide YFP quench changes in parental YFP-HEK293, counter-screen for TMEM16A inhibitor project, cell-based. YFP ratio F(max-min)/F0 at 10 µM. shares compounds with ANO1 block. 2,300 tested, under 10 active. ionomycin. AID 652233, 2013;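 active = yellow fluorescent protein signal ratio exceeding the buffer control mean by over 5 SD of those controls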;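 note: ratio is mean of duplicate wells from kinetic YFP trace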
ClC-1 inh = ClC-1 chloride channel inhibition, selectivity assay for TMEM16A inhibitor project, cell-based, voltage-dependent ClC-1 | shares compounds with ANO1 block | CHO ClC-1-YFP, iodide influx fluorescence quench; iodide control reads 0, buffer control 100 | ratio percent, % at 10 µM | 2,300 tested, under 10 active;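 active = duplicate-mean ratio percent above the mean of iodide-only control wells, which defines zero, plus 5 of their SD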;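 note: higher percent means stronger block of ClC-1 iodide influx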
Target sequence (P35524 whole entry, looked up): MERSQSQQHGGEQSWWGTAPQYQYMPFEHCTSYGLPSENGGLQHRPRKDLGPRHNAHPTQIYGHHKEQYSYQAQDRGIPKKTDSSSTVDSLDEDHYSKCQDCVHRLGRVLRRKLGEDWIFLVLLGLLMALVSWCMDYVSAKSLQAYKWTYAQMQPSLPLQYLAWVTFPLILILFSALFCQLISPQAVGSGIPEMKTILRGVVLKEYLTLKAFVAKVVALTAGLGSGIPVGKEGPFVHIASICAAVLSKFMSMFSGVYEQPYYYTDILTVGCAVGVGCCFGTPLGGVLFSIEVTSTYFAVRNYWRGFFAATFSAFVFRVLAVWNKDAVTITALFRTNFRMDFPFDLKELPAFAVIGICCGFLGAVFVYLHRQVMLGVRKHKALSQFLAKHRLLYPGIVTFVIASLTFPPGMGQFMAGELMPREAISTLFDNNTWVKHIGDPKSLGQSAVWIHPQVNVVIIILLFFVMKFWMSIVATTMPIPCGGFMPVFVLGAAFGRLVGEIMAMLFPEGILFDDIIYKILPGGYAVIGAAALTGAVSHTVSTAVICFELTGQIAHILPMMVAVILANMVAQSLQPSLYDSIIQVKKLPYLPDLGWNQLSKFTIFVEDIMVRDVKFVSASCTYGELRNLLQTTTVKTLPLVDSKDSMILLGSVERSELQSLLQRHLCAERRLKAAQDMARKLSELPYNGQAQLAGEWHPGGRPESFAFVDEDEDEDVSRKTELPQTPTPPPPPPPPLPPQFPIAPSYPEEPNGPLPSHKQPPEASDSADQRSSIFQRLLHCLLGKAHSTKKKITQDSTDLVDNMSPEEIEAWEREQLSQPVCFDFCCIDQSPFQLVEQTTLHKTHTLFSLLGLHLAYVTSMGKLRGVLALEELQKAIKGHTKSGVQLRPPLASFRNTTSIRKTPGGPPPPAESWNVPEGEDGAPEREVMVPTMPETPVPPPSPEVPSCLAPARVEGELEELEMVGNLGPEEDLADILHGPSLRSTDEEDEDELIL
Active calls of the source: *; i = inactive; ? = inconclusive; / = no result shown.

SMILES	XBP1 UPR activ	CHOP UPR activ	ANO1 block	TMEM16A act	Lipid droplet	CHOP inhibitor	TMEM16A reconf	HEK293 Ca mobil	YFP-HEK293 quench	ClC-1 inh
CC(C)(O)CC[C@H](OC(=O)c1ccccc1)[C@](C)(O)[C@H]1CC[C@@]2(O)C3=CC(=O)[C@@H]4C[C@@H](O)[C@H](O)C[C@]4(C)C3CC[C@]12C (stereo not given in full)	-1	0	i	i	-5	/	/	/	/	/
CSc1nc(-c2ccc(Cl)cc2Cl)[nH]c(=O)c1C#N	-1	1	25*	i	40	34	50%*	i	-1.1	-8
O=C(N/N=C/c1ccccc1Cl)c1ccncc1	2	1	i	i	2	/	/	/	/	/
CN1CCN(C2CCCCCC2)CC1	-1	-1	25*	i	-12	-20	i	i	-0.8	-10
Oc1ccccc1CNc1cnc2ccccc2c1	-3	7	100*	i	-2	50	i	i	-0.96	-26
CCOC(=O)c1nnn(-c2nonc2-n2cccc2)c1CN1CCC(C)CC1	1	5	100*	/	/	60	18%*	i	-1.2	-3
CC(=O)c1cccc(NC(=O)Nc2ccc3c(c2)N(C)C(=O)CS3)c1	-3	2	25*	i	-1	32	34%*	i	-1.1	-15
COc1ccc(Cc2noc(CN3CCN(c4ccc(Cl)cn4)CC3)n2)cc1OC	-2	-1	100*	i	-25	31	28%*	i	-0.99	6
Cc1cc(C)c(C#N)c(SCc2ccccc2)n1	-3	-1	25*	i	10	22	i	i	-1.1	-10
CCc1ccc(-c2nc(CSCC(=O)N3CCN(c4ncccn4)CC3)c(C)o2)cc1	-4	0	25*	i	/	90*	i	i	-1	-11
Fc1ccc(NC(=S)NNc2ncc(C(F)(F)F)cc2Cl)c(F)c1	-1	-3	25*	i	-84	34	30%*	i	-1	-14
CCOC(=O)CNC(=O)C(NC(=O)C1CCC(C)CC1)C(C)CC (stereo not given)	0	-1	25*	i	-1	40	i	i	-1.1	-2
COc1cc(NS(=O)(=O)c2ccc(OC)c(C)c2C)c(OC)cc1Cl	1	-1	25*	i	-1	/	54%*	i	-0.72	-4
CCOC(=O)N1CCN(Cc2nc(N)nc(Nc3ccc(Oc4ccccc4)cc3)n2)CC1	-3	0	25*	i	24	74*	17%*	i	-1.1	-5
O=C(COC(=O)CCNS(=O)(=O)c1ccccc1)NNC(=O)c1ccccc1	0	0	i	i	/	/	/	/	/	/
COc1ccccc1Cn1c(SCC(N)=O)nc2c(oc3ccccc32)c1=O	/	/	/	i	-17	4	/	/	/	/
Cc1ccc(-c2cc(N)n[nH]2)cc1	1	-1	i	i	15	8	/	/	/	/
CCCCOC(=O)Nc1ccc(N2CCCCC2)cc1	2	5	i	i	/	39	i	i	-1.1	-4
CCOC(=O)C1CCN(c2ncnc3c2oc2ccccc23)CC1	-2	0	100*	i	/	56	22%*	i	-0.9	-16
C=C1CCN([C@@H](CC(C)C)C(=O)O)S(=O)(=O)c2ccccc21	1	0	i	i	/	/	/	/	/	/
O=C(Cn1cnc2c(oc3ccccc32)c1=O)NCc1ccccc1	-4	3	i	i	-5	-7	/	/	/	/
CCNc1sc(C(=O)c2cccs2)c(N)c1C#N	4	-1	i	i	24	35	/	/	/	/
CCOc1ccc(OCc2ccc(C(=O)N/N=C(\C)c3ccccn3)cc2)cc1	/	/	i	i	?	53	/	/	/	/
CCOc1ccc(NC(=O)CN(C)C(=O)c2c(-c3c(F)cccc3Cl)noc2C)cc1OCC	-2	0	i	i	/	/	/	/	/	/
COc1ccc(N2CCn3c2nc2c3c(=O)n(CCCc3ccccc3)c(=O)n2C)c(OC)c1	-1	6	100*	i	/	/	22%*	i	-1.2	-14
SMILES	XBP1 UPR activ	CHOP UPR activ	ANO1 block	TMEM16A act	Lipid droplet	CHOP inhibitor	TMEM16A reconf	HEK293 Ca mobil	YFP-HEK293 quench	ClC-1 inh
CSc1nc2n(n1)C(c1cccc(F)c1)C(C(=O)Nc1ccc(C)cc1C)=C(C)N2 (stereo not given)	0	0	i	i	/	34	/	/	/	/
CCOc1ccccc1N(CC(=O)Nc1ccccc1C(=O)N1CCCC1)S(C)(=O)=O	-1	1	i	i	3	/	/	/	/	/
COc1ccccc1NC(=O)C(C)OC(=O)C1CCC(C(C)(C)C)CC1 (stereo not given)	0	-1	100*	i	/	/	i	i	-0.93	-4
COc1c(Br)cc(Br)cc1/C=N/NC(=O)c1ccncc1	-2	0	i	i	-19	23	/	/	/	/
CCCCn1c(SCC(=O)Nc2ccc3c(c2)OCCO3)nnc1C(CC)N(C)C (stereo not given)	0	1	/	i	/	/	/	/	/	/
O=C(CCSCCC(=O)NCc1ccco1)NCc1ccco1	-1	-1	i	/	0	27	i	i	-0.98	-11
CC(=O)c1cn(CC(=O)Nc2ccc(C)cc2C)c2ccccc12	-3	0	25*	i	-31	28	20%*	i	-1	-9
O=C(NCc1cccnc1)c1ccc(COc2ccccc2Cl)cc1	3	3	25*	i	2	34	19%*	i	-1.1	0
